# Measurements: ChEMBL document CHEMBL1821668, “Isolation and characterization of aphidicolin and chlamydosporol derivatives from Tolypocladium inflatum” (J Nat Prod, 2011)
# Experiments:
# A549 = experiment: Cytotoxicity against human A549 cells after 72 hrs by MTS assay; assay type: functional, cell-based; conditions: A549, 72 h
# In short: (§1)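 Triplicate wells seeded at (2–5) × 10^3 cells each, depending on growth rate, and left overnight to attach. Medium was then replaced with medium containing test compound at serial dilutions from 100 mM DMSO stocks, or 0.1% DMSO. Incubation was 72 h at 37 °C in humidified 5% CO2. MTS was added in the dark, with a 90 min read-out incubation at 37 °C.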
# [1] = Cytotoxicity against human CNE1-LMP1 cells after 72 hrs by MTS assay; assay type: functional, cell-based; conditions: CNE1-LMP1, 72 h; in short: as §1
# A-375 = experiment: Cytotoxicity against human A375 cells after 72 hrs by MTS assay; assay type: functional, cell-based; conditions: A-375, 72 h; in short: as §1
# MCF7 = experiment: Cytotoxicity against human MCF7 cells after 72 hrs by MTS assay; assay type: functional, cell-based; conditions: MCF7, 72 h; in short: as §1
# [2] = Cytotoxicity against human MGC cells after 72 hrs by MTS assay; assay type: functional, cell-based; in short: as §1
# [3] = Cytotoxicity against human EC109 cells after 72 hrs by MTS assay; assay type: functional, cell-based; conditions: ECa-109, 72 h; in short: as §1
# PANC-1 = experiment: Cytotoxicity against human PANC1 cells after 72 hrs by MTS assay; assay type: functional, cell-based; conditions: PANC-1, 72 h; in short: as §1
# [4] = Cytotoxicity against human Hep3B2 cells after 72 hrs by MTS assay; assay type: functional, cell-based, Hep 3B2; conditions: Hep3B; in short: as §1
# HaCaT = experiment: Cytotoxicity against human HaCaT cells after 72 hrs by MTS assay; assay type: functional, cell-based; in short: as §1
SMILES,IC50 (A549),IC50 [1],IC50 (A-375),IC50 (MCF7),IC50 [2],IC50 [3],IC50 (PANC-1),IC50 [4],IC50 (HaCaT)
COc1cc(=O)oc2c1[C@H](O)O[C@@H](C)[C@H]2C [INFLATIN C],> 100 µM,> 100 µM,> 100 µM,> 100 µM,> 100 µM,> 100 µM,> 100 µM,> 100 µM,> 100 µM
CC(=O)OC[C@@]1(O)CC[C@]23C[C@H]1C[C@@H]2CC[C@H]1[C@]2(C)CO[C@H](c4ccc(O)cc4)O[C@@H]2CC[C@@]13C [INFLATIN B],25 µM,15 µM,25.5 µM,75.2 µM,> 100 µM,70.8 µM,53.2 µM,7.3 µM,55.1 µM
COc1cc(=O)oc2c1[C@H](O[C@@H]1O[C@@H](C)[C@@H](C)c3oc(=O)cc(OC)c31)O[C@@H](C)[C@@H]2C [INFLATIN E],> 100 µM,> 100 µM,> 100 µM,> 100 µM,> 100 µM,> 100 µM,> 100 µM,> 100 µM,> 100 µM
C[C@@]12CO[C@H](c3ccc(O)cc3)O[C@@H]1CC[C@@]1(C)[C@H]2CC[C@H]2C[C@@H]3C[C@@]21CC[C@]3(O)CO [INFLATIN A],75.3 µM,39.1 µM,47.3 µM,33.5 µM,54.5 µM,47.1 µM,19.9 µM,14.8 µM,49.1 µM
COc1cc(=O)oc2c1[C@H](O[C@@H]1O[C@@H](C)[C@H](C)c3oc(=O)cc(OC)c31)O[C@@H](C)[C@@H]2C [INFLATIN F],> 100 µM,> 100 µM,> 100 µM,> 100 µM,> 100 µM,> 100 µM,> 100 µM,57.5 µM,> 100 µM
COc1cc(=O)oc2c1[C@H](O[C@@H]1O[C@@H](C)[C@@H](C)c3oc(=O)cc(OC)c31)O[C@@H](C)[C@H]2C [INFLATIN D],> 100 µM,> 100 µM,> 100 µM,> 100 µM,> 100 µM,> 100 µM,> 100 µM,> 100 µM,> 100 µM
CC(=O)O[C@H]1C(=O)[C@@]2(C)[C@H]([C@H](OC(=O)c3ccccc3)[C@]3(O)C[C@H](OC(=O)[C@H](O)[C@@H](NC(=O)c4ccccc4)c4ccccc4)C(C)=C1C3(C)C)[C@]1(OC(C)=O)CO[C@@H]1C[C@@H]2O [PACLITAXEL],0.03 µM,0.0042 µM,0.0089 µM,0.014 µM,0.0064 µM,0.14 µM,0.0011 µM,1.6e-05 µM,0.024 µM
